Data: ChEMBL document CHEMBL3351454, “Design, synthesis, antimicrobial evaluation and molecular docking studies of some new thiophene, pyrazole and pyridone derivatives bearing sulfisoxazole moiety” (2014)
Values after ≈ are worked out from the molar mass of the structure shown.

Experiments:
Assay type in all cases: functional
Proteus vulgaris [1] = experiment: Antimicrobial activity against Proteus vulgaris RCMB 010085 assessed as absence of turbidity after 24 hrs; settings: RCMB 010085, 24 h
Summary of the method: (§1)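 Broth microdilution in Müller–Hinton broth. DMF stocks at 1000 µg/mL were diluted in broth to give twofold serial dilutions over 500–0.007 µg/mL. Bacterial inoculum was about 10^6 CFU/mL in 96-well plates, sealed and incubated at 37 °C for 24 h in a humid chamber. MIC was taken as the lowest concentration with no visible turbidity. DMF and uninoculated-medium controls were included. Only compounds giving zones >10 mm were tested.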

Streptococcus pneumoniae [2] = experiment: Antimicrobial activity against Streptococcus pneumoniae RCMB 010010 assessed as absence of turbidity after 24 hrs; settings: RCMB 010010, 24 h; summary of the method: as §1
Escherichia coli [3] = experiment: Antimicrobial activity against Escherichia coli RCMB 010052 assessed as inhibition zone at 5 mg/ml after 24 hrs; settings: RCMB 010052, 24 h, read-out: IZ
Summary of the method: (§2)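 Agar diffusion on nutrient agar seeded with 10^6 CFU/mL bacteria. Filter-paper disks were loaded with 100 µL of a 5 mg/mL compound solution in DMF, with a DMF-only control. Incubation was 37 °C for 24 h. Inhibition zone in mm (mean ± SD, triplicate plates) was measured beyond the 6 mm diameter.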

Aspergillus fumigatus [4] = experiment: Antifungal activity against Aspergillus fumigatus RCMB 02568 assessed as inhibition zone at 5 mg/ml after 48 hrs; settings: RCMB 02568, 48 h, read-out: IZ
Summary of the method: (§3)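 Disk diffusion on nutrient agar seeded with 10^4 CFU/mL fungus. Sterile filter-paper disks carried 100 µL of a 5 mg/mL DMF solution, and DMF alone served as control. Plates were incubated at 25 °C for 48 h. Mean inhibition zone in mm ± SD was read beyond the 6 mm diameter, in triplicate.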

Aspergillus fumigatus [5] = experiment: Antifungal activity against Aspergillus fumigatus RCMB 02568 assessed as absence of turbidity after 48 hrs; settings: RCMB 02568, 48 h
Summary of the method: as §1, with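 “Sabouraud liquid medium.” for “Müller–Hinton broth.”, “Fungal” for “Bacterial”, “10^4” for “10^6”, “25” for “37”, “48” for “24”, “included.” for “included. Only compounds giving zones >10 mm were tested.”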

Geotrichum candidum [6] = experiment: Antifungal activity against Geotrichum candidum RCMB 05097 assessed as absence of turbidity after 48 hrs; settings: RCMB 05097, 48 h
Summary of the method: as §1, with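 “Sabouraud liquid medium.” for “Müller–Hinton broth.”, “Fungal” for “Bacterial”, “10^4” for “10^6”, “25” for “37”, “48” for “24”, “included.” for “included. Only compounds giving zones >10 mm were tested.”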

Escherichia coli [7] = experiment: Antimicrobial activity against Escherichia coli RCMB 010052 assessed as absence of turbidity after 24 hrs; settings: RCMB 010052, 24 h; summary of the method: as §1
[8] = system: Syncephalastrum racemosum; experiment: Antifungal activity against Syncephalastrum racemosum RCMB 05922 assessed as absence of turbidity after 48 hrs; settings: RCMB 05922, 48 h
[9] = system: Staphylococcus epidermidis; experiment: Antimicrobial activity against Staphylococcus epidermidis RCMB 010024 assessed as absence of turbidity after 24 hrs; settings: RCMB 010024, 24 h; summary of the method: as §1
Klebsiella pneumoniae [10] = experiment: Antimicrobial activity against Klebsiella pneumoniae RCMB 010093 assessed as inhibition zone at 5 mg/ml after 24 hrs; settings: RCMB 010093, 24 h, read-out: IZ; summary of the method: as §2
[11] = system: Staphylococcus epidermidis; experiment: Antimicrobial activity against Staphylococcus epidermidis RCMB 010024 assessed as inhibition zone at 5 mg/ml after 24 hrs; settings: RCMB 010024, 24 h, read-out: IZ; summary of the method: as §2
Proteus vulgaris [12] = experiment: Antimicrobial activity against Proteus vulgaris RCMB 010085 assessed as inhibition zone at 5 mg/ml after 24 hrs; settings: RCMB 010085, 24 h, read-out: IZ; summary of the method: as §2
Klebsiella pneumoniae [13] = experiment: Antimicrobial activity against Klebsiella pneumoniae RCMB 010093 assessed as absence of turbidity after 24 hrs; settings: RCMB 010093, 24 h; summary of the method: as §1
Bacillus subtilis [14] = experiment: Antimicrobial activity against Bacillis subtilis RCMB 010067 assessed as absence of turbidity after 24 hrs; settings: RCMB 010067, 24 h; summary of the method: as §1
Bacillus subtilis [15] = experiment: Antimicrobial activity against Bacillis subtilis RCMB 010067 assessed as inhibition zone at 5 mg/ml after 24 hrs; settings: RCMB 010067, 24 h, read-out: IZ; summary of the method: as §2
[16] = system: Syncephalastrum racemosum; experiment: Antifungal activity against Syncephalastrum racemosum RCMB 05922 assessed as inhibition zone at 5 mg/ml after 48 hrs; settings: RCMB 05922, 48 h, read-out: IZ
Streptococcus pneumoniae [17] = experiment: Antimicrobial activity against Streptococcus pneumoniae RCMB 010010 assessed as inhibition zone at 5 mg/ml after 24 hrs; settings: RCMB 010010, 24 h, read-out: IZ; summary of the method: as §2
Geotrichum candidum [18] = experiment: Antifungal activity against Geotrichum candidum RCMB 05097 assessed as inhibition zone at 5 mg/ml after 48 hrs; settings: RCMB 05097, 48 h, read-out: IZ; summary of the method: as §3

## COc1ccc(-c2c(C#N)c(N)n(-c3ccc(S(=O)(=O)Nc4onc(C)c4C)cc3)c(=O)c2C#N)cc1
Proteus vulgaris [1]
  MIC: 15.6 µg/mL (≈ 30.3 µM)
Streptococcus pneumoniae [2]
  MIC: 0.98 µg/mL (≈ 1.9 µM)
Escherichia coli [3]
  zone of inhibition at 5000 µg/mL: 16.2 mm
Aspergillus fumigatus [4]
  zone of inhibition at 5000 µg/mL: 20.6 mm
Aspergillus fumigatus [5]
  MIC: 0.98 µg/mL (≈ 1.9 µM)
Geotrichum candidum [6]
  MIC: 0.98 µg/mL (≈ 1.9 µM)
Escherichia coli [7]
  MIC: 31.2 µg/mL (≈ 60.5 µM)
[8]
  MIC: 1.95 µg/mL (≈ 3.78 µM)
[9]
  MIC: 7.81 µg/mL (≈ 15.1 µM)
Klebsiella pneumoniae [10]
  zone of inhibition at 5000 µg/mL: 22.3 mm
[11]
  zone of inhibition at 5000 µg/mL: 18.1 mm
Proteus vulgaris [12]
  zone of inhibition at 5000 µg/mL: 17.2 mm
Klebsiella pneumoniae [13]
  MIC: 0.49 µg/mL (≈ 0.949 µM)
Bacillus subtilis [14]
  MIC: 0.49 µg/mL (≈ 0.949 µM)
Bacillus subtilis [15]
  zone of inhibition at 5000 µg/mL: 22.2 mm
[16]
  zone of inhibition at 5000 µg/mL: 19.7 mm
Streptococcus pneumoniae [17]
  zone of inhibition at 5000 µg/mL: 20.3 mm
Geotrichum candidum [18]
  zone of inhibition at 5000 µg/mL: 20.9 mm
